# Runt-SMMHC FRET: inhibitors of RUNX1 Runt–CBFb-SMMHC binding, primary screen, biochemical, FRET, Cerulean-Runt, Venus-CBFb-SMMHC, uHTS. Runt-related transcription factor 1 (Homo sapiens) + Core-binding factor subunit beta …. Cerulean-Runt/Venus-CBFb-SMMHC FRET ratio 530/480, 1 h. inhibition, % at 20 µM. 220,000 compounds, 0.74% hits;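 active = mean inhibition across duplicate retests at 20 µM reaching about 50%, limit read from the data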;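 note: 0% = DMSO wells and 100% = wells with excess untagged CBFb-SMMHC; inhibitors lower the FRET ratio by blocking Runt binding to CBFb-SMMHC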
# RanGTP-Impb inh: inhibitors of RanGTP-importin-beta interaction, primary screen, biochemical, FRET, CFP-Ran, YFP-importin-beta, homogeneous; Ran GTPase (GTP-bound) - importin-beta complex; cell-free CFP-Ran/YFP-importin-beta FRET ratio; inhibition, % (no concentration beside the values); 300,000 compounds, 1.1% hits; AID 2216, 2009;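 active = more than half of the replicate wells show a fall in the fluorescence ratio signal beyond about 16%, limit read from the data, passing the limit was not always enough; inconclusive = exactly half of the replicate wells pass the set limit; inactive = fewer than half of replicates pass the limit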;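 note: 0% = DMSO wells and 100% = Ran loaded with GDP instead of GTP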
# Hck-Nef inh: inhibitors of Nef-activated human Hck kinase, primary screen, biochemical, Z-Lyte FRET, 384-well, Hck-YEEI; Tyrosine-protein kinase HCK (Homo sapiens), P08631; Recombinant Hck-YEEI plus Nef, Z-Lyte FRET kinase assay; inhibition, % at 20 µM; 220,000 compounds, 0.68% hits; AID 463187, 2010;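 active = Hck-Nef kinase inhibition above about 50%, limit read from the data; inactive = inhibition below that limit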;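 note: 0% = DMSO with Hck plus Nef and 100% = Hck alone without Nef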
# Target sequence (P08631 whole entry, looked up): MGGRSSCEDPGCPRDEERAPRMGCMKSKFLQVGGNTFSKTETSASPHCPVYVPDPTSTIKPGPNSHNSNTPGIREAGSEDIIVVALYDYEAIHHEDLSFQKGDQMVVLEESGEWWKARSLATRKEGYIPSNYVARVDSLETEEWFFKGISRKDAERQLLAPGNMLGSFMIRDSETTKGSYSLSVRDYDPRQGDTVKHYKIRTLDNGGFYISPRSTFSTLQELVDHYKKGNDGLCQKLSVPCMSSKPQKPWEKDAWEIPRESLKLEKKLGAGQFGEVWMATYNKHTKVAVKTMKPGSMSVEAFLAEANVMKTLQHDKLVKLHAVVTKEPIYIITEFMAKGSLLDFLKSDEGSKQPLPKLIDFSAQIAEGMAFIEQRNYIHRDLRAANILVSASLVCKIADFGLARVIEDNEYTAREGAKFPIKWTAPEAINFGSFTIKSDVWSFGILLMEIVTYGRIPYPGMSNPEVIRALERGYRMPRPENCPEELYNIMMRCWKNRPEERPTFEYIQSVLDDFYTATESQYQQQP
# Runt-CBFb FRET: inhibitors of RUNX1 Runt–CBFb binding, primary screen, biochemical, FRET, Cerulean-Runt, Venus-CBFb, uHTS; Runt-related transcription factor 1 (Homo sapiens) + Core-binding factor subunit beta …; Cerulean-Runt/Venus-CBFb FRET ratio 530/480, 1 h; inhibition, % at 20 µM; 220,000 compounds, 0.46% hits;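 active = inhibition over about 50% at 20 µM in the single-dose screen, limit read from the data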;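 note: 0% = DMSO wells and 100% = excess unlabeled CBFb competitor control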
#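 Assay system: Cerulean-Runt domain / Medium: Tris 50 mM pH 7.5, KCl, K2SO4, 0.01% BSA / Timing: protein complex preformed 1 h, compound exposure 1 h, room temperature, dark / Measured by: FRET, excitation 422 nm, emission at 530 and 480 nm / Evaluation: loss of energy transfer signal / Control set: 5 µM unlabeled CBFb as full-inhibition high control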
# CaV13 FRET inh: Disruptors of the CACNA1D IQ motif to Ca2+-dependent inactivation inhibitor domain association, primary screening, Förster resonance energy transfer in intact living …. HEK cells, CFP/YFP FRET ICDI-IQ, plate reader, 10 min; percent FRET-ratio fall versus neutral wells. inhibition, % at 12.3 µM. 340,000 compounds, 0.098% hits. AID 743397;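 active = mean replicate inhibition of at least 30% and at least 1% of replicates passing that level; inconclusive = only one of the two criteria is met; inactive = neither criterion is met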;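 note: 0% = median of the neutral control wells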
# Starred values were filed as active, the others as inactive; ? = inconclusive; . = not tested or not shown; + = active, no number. Sampled rows, rich in hits. Any-hit rate of the full collection: about 1.5%.
SMILES,Runt-SMMHC FRET,RanGTP-Impb inh,Hck-Nef inh,Runt-CBFb FRET,CaV13 FRET inh
O=C(COC(=O)C1CCN(c2ccc(C(F)(F)F)cn2)CC1)c1cccc(Br)c1,.,-2,.,.,-7
CC(=O)c1cccc(-c2ccnc3c2CC(C(=O)NCc2ccc(F)c(F)c2)O3)c1 (stereo unspecified),.,.,.,.,44*
CC(=O)NCCN=Cc1sc2ccccc2c1O,60*,31*,2,31,-5
Cc1cc(Cl)n2c(nc3ccccc32)c1C#N,-17,?,0,1,-4
CC(C)N1C(=O)S/C(=C\c2ccc(-c3ccc(Cl)c(C(=O)O)c3)o2)C1=O,.,26*,.,.,-6
Cc1csc2c(=O)sc(NC(=O)c3ccco3)nc12,59*,1,13,34,-2
CCOC(=O)c1cc(-c2csc(N/N=C/c3ccccc3Cl)n2)on1,16,42*,8,7,-5
COc1ccc(N/N=C(/C(N)=O)C2=NC(C)(C)Cc3ccccc32)cc1,-5,3,54*,-5,-19
C=CCn1c(CSCc2ccc(C)cc2)nnc1SCC(=O)NCc1ccccc1,1,?,2,-6,-5
CC1CCCN(C2=NC(=O)/C(=C/c3cn(-c4ccccc4)nc3-c3cccc(S(=O)(=O)N(C)C)c3)S2)C1 (stereo unspecified),-5,5,1,-4,.
CCOc1cc(CNn2cnnc2SCC(=O)NC(C)(C)C)ccc1OCC(=O)NC(C)(C)C,2,1,-11,-2,-5
Cc1cccc(NC(=O)COc2ccc(/C=C\c3[nH]c(=O)[nH]c(=O)c3[N+](=O)[O-])cc2)c1,-24,-1,62*,-4,-15
COc1ccc(CNC(=O)c2cc3c(=O)n4ccccc4nc3n(Cc3cccnc3)c2=N)cc1,150*,72*,7,72*,-2
CC1(C)CC(=O)C(C=Nc2cccnc2/N=C/C2=C(O)CC(C)(C)CC2=O)=C(O)C1,86,?,3,-29,129*
COc1ccccc1CNC(=O)c1cccc(NC(=O)c2ccccc2)c1,-2,-2,11,0,-6
CCCN1C(=O)c2ccccc2NC1c1cc(OC)c(OC)c(OC)c1 (stereo unspecified),2,-3,-6,-2,-6
Cc1nn2c3c(cnc2c1-c1ccccc1)C(=O)CC(C)C3 (stereo unspecified),.,.,1,.,.
CCCCC(=O)Nc1nn(C)c2nc3c(C)cccc3cc12,43,8,7,22,-1
CCOC(=O)c1c2ccc(OCC(=O)N/N=C/c3ccc(C)cc3)cc2n2ccccc12,78,29*,27,-4,.
Cc1cc(NC(=O)c2ccccc2F)n(C(C)(C)C)n1,0,-3,5,2,-3
CC(C)C(=O)OC/C(O)=C(\C#N)c1nc2ccccc2[nH]1,15,15*,26,4,-5
CC(C)CNS(=O)(=O)c1ccc(CCC(=O)Nc2cc(Cl)ccc2Oc2ccccc2)cc1,3,3,11,1,-6
CN1CC=C2C(C#N)=C(N)C(C#N)(C#N)[C@H](c3ccoc3)[C@H]2C1,59*,51*,38,39,.
COc1ccccc1/C=N/Nc1cc(C)nc2ccc(C)cc12,.,1,.,.,-4
Oc1nc(Nc2cccc(Cl)c2)sc1/C=C1\C=Nc2ccccc21,-38,11,4,-27,-6
SMILES,Runt-SMMHC FRET,RanGTP-Impb inh,Hck-Nef inh,Runt-CBFb FRET,CaV13 FRET inh
Cc1cc(/C=C2\SC(=S)NC2=O)c(C)n1-c1ccc(O)cc1,-38,23*,30,-10,-7
Cc1ccc(NC(=O)COC(=O)c2ccc([N+](=O)[O-])o2)cc1S(=O)(=O)N1CCCCC1,2,3,19,-2,-19
C=CCOc1ccc(/C=C(\C#N)C(=O)Nc2ccccn2)cc1,.,17*,.,.,-1
N#Cc1c2c(c(NCCOCCO)n3c1nc1ccccc13)CCCC2,85*,-4,15,39,7
CCOC(=O)CN1C(=O)S/C(=C\c2ccc(-c3ccc(C(=O)O)c(Cl)c3)o2)C1=O,.,23*,.,.,-5
CCOC(=O)c1cc2c(=O)n3ccccc3nc2n(Cc2ccc(Cl)cc2)c1=N,.,.,.,.,+
O=C(CSc1n[nH]c(=O)[nH]c1=O)N/N=C/C=C\c1ccccc1,-6,0,20,83*,-4
O=P(Cc1ccncc1)(c1ccccc1)c1ccccc1,-2,-2,-2,2,-5
CCOC(=O)c1c(C)n(C)c2cc(OCCN(CC)CC)ccc12,-1,-1,1,-1,.
COc1ccc(CCNC(=O)C2CCN(c3ccc(N4CCOCC4)nn3)CC2)c(OC)c1,12,5,3,7,-5
COc1ccc(C(=O)C2CCCN(C(=O)c3n[nH]c4c3CCCC4)C2)cc1OC (stereo unspecified),-3,2,25,-1,-4
COc1ccc(/C=N/Nc2cc(C)nc3ccc(OC)cc23)c(OC)c1,.,20*,.,.,-74
CCN(CC(=O)NC1CCS(=O)(=O)C1)S(=O)(=O)c1cc(C)ccc1C (stereo unspecified),.,-1,.,.,-6
C=CCONC(=O)Cc1ccccc1,.,.,.,.,-7
N#CC1=C(N)Oc2cc(N)ccc2C1c1cccc(F)c1 (stereo unspecified),.,38*,.,.,-19
CC(=O)Nc1ccc(NC(=O)Nc2ccc3c(c2)N(C)C(=O)CS3)cc1,-4,-4,18,-1,-6
N#C/C(=C\c1c[nH]c2ccccc12)C(=O)Nc1ncc(Cc2ccc(Cl)cc2Cl)s1,-187,46*,8,-207,-9
O=C(NCc1ccco1)c1cccc2c1C(=O)c1ccc(N3CCCC3)cc1S2(=O)=O,.,.,.,.,-16
Cc1cc2c(s1)c1cnn(-c3ccccc3)c(=O)c1n2C,.,.,.,.,-9
Cc1c(C(=O)NCc2cccc(C(F)(F)F)c2)sc(=O)n1Cc1ccc(C(=O)N(C)C)cc1,.,.,.,.,47*
CCCOc1ccccc1C1NC(=O)NC(C)=C1C(=O)OCCOC (stereo unspecified),-1,0,-19,-1,.
Cn1/c(=N/N=C/c2ccc([N+](=O)[O-])cc2)sc2ccccc21,-67,.,-1,-17,.
CCCCNC(=O)C1c2ccccc2Oc2ccccc21,1,22*,16,2,-1
CCc1cc(=O)[nH]c(-n2[nH]c(-c3ccccc3)cc2=O)n1,-1,1,23,-1,-10
CCC(=O)Nc1c(S(=O)(=O)c2ccc(C)cc2)c2nc3ccccc3nc2n1C(C)c1ccccc1 (stereo unspecified),75*,4,12,37,-4
O=C(Nc1cc2c(=O)n(-c3ccc(Oc4ccccc4)cc3)ccc2oc1=O)c1ccccc1,62*,?,21,21,-3
CN1OCC(S(=O)(=O)c2ccccc2)C1c1ccccc1 (stereo unspecified),-4,35*,8,1,-4
N#C/C(=C\c1ccccc1Cl)C(=O)Nc1ccccn1,.,44*,.,.,-5
CCOC(=O)C1(Cc2cccc(OC)c2)CCN(Cc2cccnc2)CC1,.,56*,15,.,-3
